Source: PubChem
A selection: hits, their analogues and other compounds. The true share with any hit is near 1.3%.
GRK2 inh – blocks RNA aptamer binding to human GRK2. P25098. bead flow cytometry, FAM-aptamer displacement from GRK2. inhibition of aptamer binding, % at 10 µM. actives 0.59% (n = 330,000). AID 488847;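 active means inhibition of aptamer binding above 40%, roughly 3 SD of noise, on plates passing a quality check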;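 further: median bead fluorescence of bound FAM aptamer so fluorescent compounds give negative values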
EBV gp42 block – EBV gp42 inhibition; Fluorescence polarization binding assay, mP read-out; inhibition, % (tested at 21.74 µM); actives 0.42% (n = 220,000); in the data active means inhibition above about 50%
LANA DNA inh – blocks KSHV LANA C-terminal domain binding to DNA; MBP-C-LANA/FAM-LBS DNA binding, fluorescence polarization; inhibition, % at 9 µM; actives 0.078% (n = 340,000);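 active means highest replicate inhibition at or above 60% at 9 µM, even if other replicates fall short; inactive means all replicates below 60% inhibition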;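 further: 0% = neutral control wells and 100% = 4 µM acridine orange control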
Keap1-Nrf2 PPI – disrupts human Keap1 binding to Nrf2 peptide | actives 0.15% (n = 340,000) | inhibition, % at 9.4 µM | Q14145 | Keap1 Kelch-Nrf2 peptide fluorescence polarization, 1536-well | AID 504523; in the data active means inhibition above about 12%;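 further: human Keap1 Kelch domain with fluorescein labeled Nrf2 9mer peptide probe; 0% = neutral control wells and 100% = peptide positive control; higher means more block of Keap1 binding to Nrf2 peptide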
Target sequence (Q14145 whole entry, looked up, the tested form may be a part): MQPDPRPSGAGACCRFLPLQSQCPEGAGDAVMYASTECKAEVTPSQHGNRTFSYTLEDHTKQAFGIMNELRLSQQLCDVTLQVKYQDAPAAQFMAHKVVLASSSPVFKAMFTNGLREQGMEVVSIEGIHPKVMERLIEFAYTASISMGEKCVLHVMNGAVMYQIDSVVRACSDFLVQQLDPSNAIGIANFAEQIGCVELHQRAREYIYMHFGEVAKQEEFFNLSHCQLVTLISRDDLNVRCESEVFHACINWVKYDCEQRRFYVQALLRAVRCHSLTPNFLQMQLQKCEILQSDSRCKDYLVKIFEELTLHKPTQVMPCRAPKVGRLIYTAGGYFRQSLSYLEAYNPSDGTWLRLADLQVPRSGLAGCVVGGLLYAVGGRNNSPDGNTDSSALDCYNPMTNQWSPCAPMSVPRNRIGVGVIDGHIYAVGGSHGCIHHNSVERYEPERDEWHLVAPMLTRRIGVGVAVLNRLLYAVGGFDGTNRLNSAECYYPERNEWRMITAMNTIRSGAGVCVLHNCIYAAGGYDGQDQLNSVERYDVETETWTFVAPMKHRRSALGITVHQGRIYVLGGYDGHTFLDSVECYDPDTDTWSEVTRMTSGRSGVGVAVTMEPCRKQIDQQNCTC
MEX-5 binding – C. elegans MEX-5 TCR-2 RNA binding activity; Q9XUB2; activity score (negative = inhibition of binding), % at 10 µM; AID 1832; MEX-5/FITC-TCR2 RNA binding, fluorescence polarization; stronger effect = lower value; actives 0.38% (n = 300,000);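 active means inhibition past about -25% in most replicates, and total fluorescence under double the plate's negative control median, limit read from the data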;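 further: 0% = DMSO and -100% = 5 µM competing unlabeled TCR2 RNA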
T cell HTS – modulates CD8 T cell binding to vesicles. 2C CD8+ T cell-vesicle binding, flow cytometry; stronger effect = lower value. response (vesicle binding), % at 7 µM. actives 0.068% (n = 330,000);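 active means response, share of CD8 T cells binding vesicles, and their 90th percentile fluorescence all below set limits, cut at about 80% in these data, passing the limit was not always enough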;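 further: values below 100% mean blocked vesicle binding to the CD8+ T cells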
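System: murine 2C transgenic CD8+ T lymphocytes; also added: QL9-loaded Drosophila micro-vesicles; times: binding 1.5 h at 37 °C; measured by: flow cytometry, PE anti-B7-1 (FL2) versus Alexa647 anti-CD8 (FL8), PFA-fixed; control set: Peptide-free naked vesicles (low) and QL9 vesicles with 0.7% DMSO vehicle (high)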
GRK2 CP1 – human GRK2 inhibition confirmation, cherry pick 1; aptamer displacement, % at 10 µM; actives 4% (n = 2,000); bead-bound GRK2, FAM-aptamer displacement, flow cytometry; AID 504451; shares compounds with GRK2 inh;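 active means aptamer displacement above 40%, near three times the noise of non-fluorescent compounds, on plates passing quality checks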;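 further: negative values mostly reflect intrinsic compound fluorescence rather than true enhancement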
Aptamer quench SP – aptamer fluorescence quenching in GRK2 counter-screen | shares compounds with GRK2 inh | Carboxyfluorescein RNA aptamer on beads, flow cytometry quenching; stronger effect = lower value | fluorescence response (% of DMSO), % at 10 µM | 2,000 tested, under 10 active;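 active means compounds that quench the bead-bound fluorescent RNA probe, cutting fluorescence to under half of the solvent control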;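 further: counterscreen run without GRK2 so only probe quenching by compound is measured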
GRK2 CP2 – confirmation of human GRK2 inhibitors binding RNA aptamer site | shares compounds with GRK2 inh | bead-bound GRK2, FAM-aptamer displacement, flow cytometry | inhibition of aptamer binding, % at 10 µM | 360 tested, under 10 active;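 active means inhibition of aptamer binding above 40%, about triple the noise seen with nonglowing compounds, on plates passing quality control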;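 further: negative values mostly come from compounds that fluoresce themselves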
FAM quench SP – aptamer fluorescence quenching in GRK2 counter-screen. shares compounds with GRK2 inh. carboxyfluorescein RNA aptamer beads, flow cytometry quenching; stronger effect = lower value. fluorescence response vs DMSO, % at 10 µM. 360 tested, under 10 active. AID 588494;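 active means response vs DMSO under 50%, meaning signal dropped by over half, treated as fluorescence quencher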;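 further: labelled aptamer on streptavidin beads without GRK2 as a quench counter-screen; 100% = bead fluorescence of DMSO wells and lower means quenching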
An asterisk follows results filed as active; i = inactive; nt = no result shown.

SMILES	GRK2 inh	EBV gp42 block	LANA DNA inh	Keap1-Nrf2 PPI	MEX-5 binding	T cell HTS	GRK2 CP1	Aptamer quench SP	others
CN(Cc1ccccc1)C(=O)c1cccc(NC(=O)c2ccco2)c1	4	-1	2	-5	4	552	1	104
CCOc1ccccc1N(C)C(=O)CCS(=O)(=O)c1ccc2c(c1)NC(=O)C(C)S2 (stereo unspecified)	5	nt	1	-5	0	254	nt	nt	GRK2 CP2=-5;FAM quench SP=101
COc1ccc(Cc2nnc(NC(=O)C3CC(=O)N(c4ccccc4)C3)s2)cc1OC (stereo unspecified)	4	nt	-1	-3	1	206	nt	nt
Cc1cccc(-c2cc(N)n(-c3ccccc3)n2)c1	nt	-4	-2	-3	nt	nt	nt	nt
O=C(O)c1c2c(nc3ccc(F)cc13)CCC2	72*	-9	3	-7	0	nt	-2	98
COc1ccc(S(=O)(=O)N2CCN(Cc3ccc(Cl)cc3)CC2)cc1	65*	-17	3	4	0	300	0	102
CCN(C(=O)CN1CCc2ccccc21)c1c(N)n(Cc2ccccc2)c(=O)[nH]c1=O	0	-29	0	-3	0	i	-1	99
Cn1cc(S(=O)(=O)N2CCOCC2)cc1C(=O)NCc1ccccc1Cl	0	nt	0	-6	0	515	2	99
O=C(COc1ccc(Cl)cc1Cl)Nc1cccc(-c2ccc(N3CCOCC3)nn2)c1	nt	nt	0	-1	0	nt	-2	93
O=C(NCC(F)(F)F)c1ccc(S(=O)(=O)Nc2ccccc2N2CCCC2)cc1	89*	nt	2	-6	nt	957	21	117
O=C1COc2ccc(C(=O)COC(=O)/C=C/c3ccc(Br)o3)cc2N1	57*	nt	-1	-5	6	148	2	93
Oc1cccc(/C=N/NC(=S)Nc2cccnc2)c1O	18	-1	0	-3	-12	574	nt	nt
O=S(=O)(c1cccc(Br)c1)N1CCN(c2ccnc3cc(Cl)ccc23)CC1	3	nt	-2	3	1	174	nt	nt
COc1ccc(SCC(=O)Nc2ccccc2Cl)cc1	65*	0	-3	3	2	159	nt	nt	GRK2 CP2=3;FAM quench SP=101
Cc1nc(-c2nc(-c3c(C(=O)NNC(=O)c4ccc(Cl)cc4)noc3C)cs2)cs1	4	-10	-1	1	-1	344	nt	nt
COc1cccc(CC2(CO)CCN(S(=O)(=O)c3ccc(OC)cc3OC)CC2)c1	4	nt	0	-5	2	193	nt	nt
COC(=O)c1ccc(NC(=O)CSC2=NCCN2)cc1	0	-3	1	-5	3	262	nt	nt
COc1ccc(/C=C2\C(=O)NC(=O)c3ccccc32)cc1OC	nt	nt	0	4	nt	nt	nt	nt
Cc1ccc(S(=O)(=O)N2CCOCC2)cc1NC(=O)COC(=O)/C=C/c1ccco1	63*	nt	2	-1	nt	372	9	91
CCOc1ccc(NC(=O)CSc2ccc3nnc(-c4cccnc4)n3n2)cc1	41*	nt	1	-1	1	594	nt	nt	GRK2 CP2=-1;FAM quench SP=100
COc1cc(SSc2cc(OC)cc([N+](=O)[O-])c2N)c(N)c([N+](=O)[O-])c1	87*	-28	2	-4	0	24	-14	95
Cc1cccc(CN2CCN(Cc3ccc4nonc4c3)CC2CCO)n1 (stereo unspecified)	41*	-1	-1	-1	1	343	-14	101
C#CCOCCOCCOCCNc1nc(N2CCOCC2)nc(N2CCN(C(=O)CCCCCCCCCCNC(=O)[C@H](CO)n3cc(CCCSC)nn3)CC2)n1	50*	nt	2	-7	nt	516	-5	99
